Data on 8 molecules can be found in publication PMC8970626 (Biochemistry, 2022).

Data set [1] concerns the target T1, human CYP24A1 (hCYP24A1) (Homo sapiens, UniProt Q07973).
T1 sequence (Q07973 36-514): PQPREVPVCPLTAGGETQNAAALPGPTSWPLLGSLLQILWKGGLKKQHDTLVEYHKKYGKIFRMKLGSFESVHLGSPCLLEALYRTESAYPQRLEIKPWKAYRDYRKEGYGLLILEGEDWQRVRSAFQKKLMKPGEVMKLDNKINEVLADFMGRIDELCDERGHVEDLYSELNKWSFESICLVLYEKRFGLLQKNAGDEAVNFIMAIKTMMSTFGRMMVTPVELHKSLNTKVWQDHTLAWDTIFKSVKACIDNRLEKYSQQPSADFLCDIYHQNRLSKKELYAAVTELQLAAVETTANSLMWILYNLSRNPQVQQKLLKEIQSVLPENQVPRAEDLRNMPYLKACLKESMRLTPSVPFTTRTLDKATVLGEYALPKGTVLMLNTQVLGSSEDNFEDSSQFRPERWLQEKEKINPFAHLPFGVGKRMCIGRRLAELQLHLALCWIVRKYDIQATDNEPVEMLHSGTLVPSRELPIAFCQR
As to the kind of experiment: Spectral ligand binding assay with hCYP24A1. The conditions noted are these: for spectral response on titration (type-I, high-spin transition): hCYP24A1 without hAdx.

In data set [2] the test system is rat CYP24A1. The conditions noted are these: cited from earlier work.
For data set [3], the target named is T2, hCYP24A1 (Homo sapiens, UniProt Q07973).
T2 sequence (Q07973 36-514): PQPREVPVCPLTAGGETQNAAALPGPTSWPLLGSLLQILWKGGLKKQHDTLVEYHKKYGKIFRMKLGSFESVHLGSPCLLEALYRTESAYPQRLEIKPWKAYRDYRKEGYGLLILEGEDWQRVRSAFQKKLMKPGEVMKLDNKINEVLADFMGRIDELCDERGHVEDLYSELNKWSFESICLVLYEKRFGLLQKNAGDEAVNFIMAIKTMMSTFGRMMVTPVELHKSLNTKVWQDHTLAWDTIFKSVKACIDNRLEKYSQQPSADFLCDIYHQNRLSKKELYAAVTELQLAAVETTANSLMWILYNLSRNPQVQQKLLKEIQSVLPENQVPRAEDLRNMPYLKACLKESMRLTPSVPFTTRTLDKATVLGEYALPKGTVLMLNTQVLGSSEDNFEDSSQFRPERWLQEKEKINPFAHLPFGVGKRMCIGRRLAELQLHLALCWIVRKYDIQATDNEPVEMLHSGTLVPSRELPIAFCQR
T2 sequence (P10109 61-184 D132N/D136N partner): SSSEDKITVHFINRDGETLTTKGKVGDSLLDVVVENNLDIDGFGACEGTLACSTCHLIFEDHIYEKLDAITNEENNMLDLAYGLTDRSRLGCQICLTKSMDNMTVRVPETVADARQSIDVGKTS
As to the kind of experiment: Reconstituted hCYP24A1 functional assay. The format is biochemical. To be noted: D72N_D76N hAdx double mutant; substrate 5 μM.

In data set [4] the target is T3, rat CYP24A1 (rCYP24A1) (Rattus norvegicus, UniProt Q09128).
T3 sequence (Q09128 36-514): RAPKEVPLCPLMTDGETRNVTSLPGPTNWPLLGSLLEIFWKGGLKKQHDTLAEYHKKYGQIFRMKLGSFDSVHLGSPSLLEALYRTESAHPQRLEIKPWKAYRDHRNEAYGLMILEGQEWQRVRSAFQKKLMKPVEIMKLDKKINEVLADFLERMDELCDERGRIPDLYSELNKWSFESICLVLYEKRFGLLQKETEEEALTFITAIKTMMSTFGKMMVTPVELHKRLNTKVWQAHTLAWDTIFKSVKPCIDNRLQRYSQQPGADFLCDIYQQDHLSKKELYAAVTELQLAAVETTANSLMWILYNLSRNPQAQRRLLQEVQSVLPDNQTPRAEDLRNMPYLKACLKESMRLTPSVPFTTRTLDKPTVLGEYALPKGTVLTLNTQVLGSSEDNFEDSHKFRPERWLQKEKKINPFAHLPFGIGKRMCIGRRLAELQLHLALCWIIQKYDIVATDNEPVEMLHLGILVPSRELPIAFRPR
As to the kind of experiment: Spectral ligand binding assay with rCYP24A1. To be noted: rCYP24A1, no Adx. In short, it runs like this: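 UV-visible difference-spectra titration at ambient temperature with enzyme at 1 μM in 10 mM potassium phosphate. Ligand added from DMSO stock, solvent ≤2%, with 8 min incubation per point before each wavelength scan. Where Adx was present, 10 μM hAdx (WT or L80V) was baselined in the cuvette before enzyme and ligand.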

Data set [5] addresses T4, human cytochrome P450 24A1 (hCYP24A1), cleaved and separated from the hAdx_hCYP24A1 fusion (human, UniProt Q07973 36-514).
T4 sequence (looked up): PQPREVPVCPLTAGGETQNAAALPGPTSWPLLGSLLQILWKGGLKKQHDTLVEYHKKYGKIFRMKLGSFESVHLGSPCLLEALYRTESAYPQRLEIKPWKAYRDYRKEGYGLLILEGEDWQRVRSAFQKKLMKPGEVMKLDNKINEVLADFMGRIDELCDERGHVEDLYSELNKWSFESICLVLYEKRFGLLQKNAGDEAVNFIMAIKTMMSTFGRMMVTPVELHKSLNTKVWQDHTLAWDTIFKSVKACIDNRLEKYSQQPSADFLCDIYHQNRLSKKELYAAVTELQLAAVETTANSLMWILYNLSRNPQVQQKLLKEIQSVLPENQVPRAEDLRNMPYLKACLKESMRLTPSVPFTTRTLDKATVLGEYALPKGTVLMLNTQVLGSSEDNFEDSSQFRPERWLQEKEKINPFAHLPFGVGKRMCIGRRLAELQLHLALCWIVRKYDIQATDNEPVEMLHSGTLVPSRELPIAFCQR
As to the kind of experiment: cross-linking.

Several values for one entry are separate records, joined by “and”; a condition that tells them apart may be missing. Equal values may be shown once.

For `C=C1/C(=C\C=C2/CCC[C@]3(C)[C@@H]([C@H](C)CCCC(C)C)CC[C@@H]23)C[C@@H](O)C[C@@H]1O` [1α(OH)D], in data set [1] (+hAdx (WT, 10-fold, 10 μM)), the dissociation constant Kd was determined as 700 ± 50 nM and the ΔAmax amounted to 0.055 ± 0.004 AU. In data set [1] (hCYP24A1 1 μM, no hAdx), this molecule displayed an equilibrium dissociation constant (Kd) of 400 ± 100 nM and a ΔAmax of 0.04 ± 0.008 AU. In addition, the “spectral response on titration (type-I, high-spin transition)” value (shortened to “spectral response on titration”) in data set [1] is on record as “type-I response, albeit with a more noticeable increase in the high-spin transition”. Also, the “substrate quality for rat CYP24A1” value in data set [2] is reported as “poor substrate”.
Consider `C=C1CC[C@H](O)C/C1=C/C=C1\CCC[C@]2(C)[C@@H]([C@H](C)CCCC(C)(C)O)CC[C@@H]12` [25(OH)D], for which, in data set [1], the “spectral response on titration” value is listed as “no measureable high-spin form is detected”. In addition, the “binding affinity relative to other substrates” value in data set [1] (interaction could not be saturated) was “likely binds with a weaker affinity than the other substrates tested”.
As for `C=C1/C(=C\C=C2/CCC[C@]3(C)[C@@H]([C@H](C)CCCC(C)(C)O)CC[C@@H]23)C[C@@H](O)C[C@@H]1O` [1α,25(OH)2D], in data set [3], the substrate remaining entry is “approximately 60%”. Also, the ΔAmax was 0.02 ± 0.002 AU in data set [1] (10-fold excess of D72N_D76N hAdx); 0.04 ± 0.003 AU in data set [1] (10-fold excess of L80I hAdx); 0.02 ± 0.001 AU in data set [1] (10-fold excess of L80Q hAdx); 0.04 ± 0.003 AU in data set [1] (10-fold excess of L80V hAdx); 0.03 ± 0.004 AU in data set [1] (+hAdx (WT, 10-fold, 10 μM)); 0.03 ± 0.004 AU and 0.03 ± 0.005 AU in data set [1] (hCYP24A1 1 μM, no hAdx). For the same molecule, the ΔAmax in data set [4] is on record as 0.05 ± 0.004 AU. The “spectral response on titration” value in data set [1] is reported as “type-I transition of the Soret band”.
In data set [1] (+hAdx (WT, 10-fold, 10 μM)), `C=C1/C(=C/C=C2\CCC[C@@]3(C)C2CC[C@@H]3C(C)CCC(O)C(C)(C)O)C[C@@H](O)C[C@@H]1O` (stereo partly drawn) [1α,24,25(OH)3D] came in with a Kd of 4000 ± 40 nM and a ΔAmax of 0.04 ± 0.003 AU. In addition, the “spectral response on titration” value in data set [1] is “only a minimal type-I response”.

B1: human adrenodoxin (hAdx), unfused, wild type (natural protein)
chain: SSSEDKITVHFINRDGETLTTKGKVGDSLLDVVVENNLDIDGFGACEGTLACSTCHLIFEDHIYEKLDAITDEENDMLDLAYGLTDRSRLGCQICLTKSMDNMTVRVPETVADARQSIDVGKTS
With B1, in data set [5], the binding result is listed as “binds”.

B2: human adrenodoxin mutant L80V (natural protein)
chain: SSSEDKITVHFINRDGETLTTKGKVGDSLLDVVVENNLDIDGFGACEGTLACSTCHLIFEDHIYEKLDAITDEENDMLDVAYGLTDRSRLGCQICLTKSMDNMTVRVPETVADARQSIDVGKTS
As for B2, the binding result in data set [5] is on record as “binds”.

B3: human adrenodoxin mutant L80Q (natural protein)
chain: SSSEDKITVHFINRDGETLTTKGKVGDSLLDVVVENNLDIDGFGACEGTLACSTCHLIFEDHIYEKLDAITDEENDMLDQAYGLTDRSRLGCQICLTKSMDNMTVRVPETVADARQSIDVGKTS
For B3, the binding result in data set [5] was “binds”.

B4: human adrenodoxin mutant L80I (natural protein)
chain: SSSEDKITVHFINRDGETLTTKGKVGDSLLDVVVENNLDIDGFGACEGTLACSTCHLIFEDHIYEKLDAITDEENDMLDIAYGLTDRSRLGCQICLTKSMDNMTVRVPETVADARQSIDVGKTS
Consider B4, for which the binding result in data set [5] is recorded as “binds”.

Usually Kd stands for the concentration at which binding is half-saturated. Read a high Kd as a looser complex.
